The values below come from ChEMBL document CHEMBL4373706, “Discovery of Inhibitors of Aurora/PLK Targets as Anticancer Agents” (J Med Chem, 2019).

Series [1] in a line: Lipid/water partition coefficient, log D of the compound. It counts as physicochemical.
The target of series [2] is Aurora kinase B (Homo sapiens, UniProt Q96GD4). Kind of series: Binding affinity to wild-type human partial length AURKB (D25 to A303 residues) expressed in mammalian expression system measured after 1 hr by Kinomescan method. In outline: (§1)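 KINOMEscan competition binding assay. A 321-kinase panel was first screened at 10 μM compound, and binding affinities were then determined for Aurora and PLK family members.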
Chain of Aurora kinase B (Q96GD4 whole entry, the tested form may be a part): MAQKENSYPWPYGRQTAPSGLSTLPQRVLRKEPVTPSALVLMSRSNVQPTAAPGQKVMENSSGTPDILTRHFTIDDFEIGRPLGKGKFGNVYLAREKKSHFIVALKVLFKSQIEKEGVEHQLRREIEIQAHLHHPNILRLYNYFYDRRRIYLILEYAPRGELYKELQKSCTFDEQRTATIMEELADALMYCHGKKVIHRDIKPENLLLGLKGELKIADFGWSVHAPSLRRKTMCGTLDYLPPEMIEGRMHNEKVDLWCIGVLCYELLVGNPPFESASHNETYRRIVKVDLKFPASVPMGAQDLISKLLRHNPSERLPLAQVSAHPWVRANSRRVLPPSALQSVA

Series [3] concerns the target T1, Phosphatidylinositol 4,5-bisphosphate 3-kinase catalytic subunit delta isoform (Homo sapiens, UniProt O00329).
T1 sequence (O00329 whole entry): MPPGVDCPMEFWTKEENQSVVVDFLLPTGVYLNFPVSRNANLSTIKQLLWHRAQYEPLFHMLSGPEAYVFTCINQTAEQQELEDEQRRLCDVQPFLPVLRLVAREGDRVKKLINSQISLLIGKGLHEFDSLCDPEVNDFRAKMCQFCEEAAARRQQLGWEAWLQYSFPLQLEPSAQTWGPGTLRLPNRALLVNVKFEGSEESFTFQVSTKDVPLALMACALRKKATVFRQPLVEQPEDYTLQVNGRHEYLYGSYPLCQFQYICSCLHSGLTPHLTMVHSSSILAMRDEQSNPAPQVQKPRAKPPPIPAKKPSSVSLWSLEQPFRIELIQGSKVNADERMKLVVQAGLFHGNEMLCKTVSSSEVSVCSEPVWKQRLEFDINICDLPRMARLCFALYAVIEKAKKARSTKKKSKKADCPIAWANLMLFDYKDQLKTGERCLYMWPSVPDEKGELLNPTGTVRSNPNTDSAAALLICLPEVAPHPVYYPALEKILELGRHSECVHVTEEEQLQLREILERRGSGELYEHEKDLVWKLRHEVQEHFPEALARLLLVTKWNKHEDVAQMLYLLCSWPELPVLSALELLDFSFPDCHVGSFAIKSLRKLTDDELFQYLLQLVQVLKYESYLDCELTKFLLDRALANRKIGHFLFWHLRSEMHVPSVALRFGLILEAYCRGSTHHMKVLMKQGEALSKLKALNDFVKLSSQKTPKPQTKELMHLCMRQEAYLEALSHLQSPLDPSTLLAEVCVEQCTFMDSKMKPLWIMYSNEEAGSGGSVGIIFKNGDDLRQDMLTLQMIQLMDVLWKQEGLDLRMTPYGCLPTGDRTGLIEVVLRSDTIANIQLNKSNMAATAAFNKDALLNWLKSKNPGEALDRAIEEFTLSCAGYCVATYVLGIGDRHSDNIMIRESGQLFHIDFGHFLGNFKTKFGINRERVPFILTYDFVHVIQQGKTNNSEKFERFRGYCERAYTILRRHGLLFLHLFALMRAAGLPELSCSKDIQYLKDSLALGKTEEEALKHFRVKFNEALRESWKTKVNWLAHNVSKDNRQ
Kind of series: Binding affinity to wild-type human partial length PIK3CD (R108 to Q1044 residues) expressed in mammalian expression system measured after 1 hr by kinomescan method. As to conditions: pooled result: one value given for 15 cell lines, strains, targets or settings.

Series [4] in a line: AUC (0 to infinity) in Sprague-Dawley rat at 50 mg/kg, po administered via gastric gavage by LC-MS/MS analysis. It counts as ADME, organism-based. On the set-up: dose 50 mg/kg, time infinity, route oral. The following applies: in vivo.
The subject of series [5] is HCT-116. In words: Cell cycle arrest in human HCT116 cells assessed as accumulation at G2/M phase at 1 uM measured after 24 to 48 hrs by propidium iodide staining-based flow cytometry (reference value: 3.37%). It counts as functional.
Series [6] can be described thus: Half life in Sprague-Dawley rat at 10 mg/kg, iv administered […] by LC-MS/MS analysis. It counts as ADME, organism-based. As to conditions: in vivo.
Series [7] addresses T2, Aurora kinase C (Homo sapiens, UniProt Q9UQB9).
T2 sequence (Q9UQB9 whole entry): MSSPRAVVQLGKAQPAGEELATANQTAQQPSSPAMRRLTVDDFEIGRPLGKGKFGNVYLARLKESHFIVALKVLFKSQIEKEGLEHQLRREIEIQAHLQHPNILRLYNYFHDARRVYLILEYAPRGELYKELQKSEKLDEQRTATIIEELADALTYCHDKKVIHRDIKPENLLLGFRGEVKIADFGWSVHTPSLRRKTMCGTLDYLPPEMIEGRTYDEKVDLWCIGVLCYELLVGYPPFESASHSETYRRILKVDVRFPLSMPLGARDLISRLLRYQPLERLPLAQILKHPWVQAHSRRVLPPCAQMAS
Kind of series: Binding affinity to wild-type human full length AURKC (M1 to S275 residues) expressed in bacterial expression system measured after 1 hr by Kinomescan method. The method, boiled down: as §1

In series [8] the test system is HCT-116. Kind of series: Antitumor activity against human HCT116 cells xenografted in BALB/c mouse assessed as mean survival days at 1 mg/kg, iv administered every 3 days for 60 days (reference value: 25 day). It counts as functional.
Series [9] concerns A549. In words: Antiproliferative activity against human A549 cells measured after 48 hrs by MTT assay. It counts as functional, cell-based. The following applies: A549, 48 h. The method, boiled down:
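Cells were exposed to a range of compound concentrations for 48 h. MTT reagent was then added and absorbance read at 490 nm. Viability was normalized to vehicle control set as 100%, from n = 3 independent experiments, and IC50 was taken from the dose–response curves.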

The subject of series [10] is HCT-116. In words: Antitumor activity against human HCT116 cells xenografted in BALB/c mouse assessed as reduction in tumor growth at 5 mg/kg, iv administered every 3 days for 24 days measured at 3 days interval during compound dosing. It counts as functional, organism-based.
Series [11] is described as follows: Toxicity in BALB/c mouse xenografted with human HCT116 cells assessed as change in body weight at 10 mg/kg, iv administered every 3 days for 24 days measured post-last dose. It counts as organism-based. As to conditions: in vivo.
Series [12] is filed under the species Homo sapiens. In words: Inhibition of AURKA/PLK1 in human HCT116 cells assessed as increase in histone H3 Ser10 phosphorylation measured after 24 to 48 hrs by Western blot analysis. It counts as cell-based.
For series [13], the target named is Serine/threonine-protein kinase PLK2 (Homo sapiens, UniProt Q9NYY3). In words: Binding affinity to wild-type human partial length PLK2 (H58 to F354 residues) expressed in mammalian expression system measured after 1 hr by kinomescan method. In outline:
as §1

The subject of series [14] is HCT-116. Kind of series: Antitumor activity against human HCT116 cells xenografted in BALB/c mouse assessed as mean survival days at 10 mg/kg, iv administered every 3 days for 60 days (reference value: 25 day). It counts as functional.
Series [15] relates to HCT-116. Kind of series: Cell cycle arrest in human HCT116 cells assessed as increase in accumulation at G2/M phase measured after 24 to 48 hrs by propidium iodide staining-based flow cytometry. It counts as functional.
The target in series [16] is Serine/threonine-protein kinase PLK1 (Homo sapiens, UniProt P53350). In words: Binding affinity to wild-type human partial length PLK1 (A33 to F325 residues) expressed in mammalian expression system measured after 1 hr by kinomescan method. The method, boiled down: as §1
Chain of Serine/threonine-protein kinase PLK1 (P53350 whole entry, the tested form may be a part): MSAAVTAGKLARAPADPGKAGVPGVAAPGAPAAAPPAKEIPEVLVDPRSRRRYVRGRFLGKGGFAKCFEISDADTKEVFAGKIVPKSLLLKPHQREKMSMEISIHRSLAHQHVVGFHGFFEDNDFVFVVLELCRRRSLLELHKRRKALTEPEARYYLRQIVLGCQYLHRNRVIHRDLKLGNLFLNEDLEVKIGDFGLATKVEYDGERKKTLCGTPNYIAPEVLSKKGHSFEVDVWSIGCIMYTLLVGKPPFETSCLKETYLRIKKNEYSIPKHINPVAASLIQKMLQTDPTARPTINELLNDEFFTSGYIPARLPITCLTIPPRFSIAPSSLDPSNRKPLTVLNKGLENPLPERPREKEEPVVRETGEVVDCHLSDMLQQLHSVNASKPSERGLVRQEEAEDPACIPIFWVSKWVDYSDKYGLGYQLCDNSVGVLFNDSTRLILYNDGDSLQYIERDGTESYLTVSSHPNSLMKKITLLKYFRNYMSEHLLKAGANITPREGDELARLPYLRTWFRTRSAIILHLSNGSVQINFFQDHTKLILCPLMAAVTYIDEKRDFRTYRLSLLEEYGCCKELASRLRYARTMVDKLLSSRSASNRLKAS
The test system of series [17] is HCT-116. Kind of series: Antitumor activity against human HCT116 cells xenografted in BALB/c mouse assessed as survival rate at 10 mg/kg, iv administered every 3 days for 60 days relative to control. It counts as functional. The following applies: HCT-116, iv.

Active and inactive are the calls of the source. The calls are words filed in the database; no cut-off is given here.

Chain of Serine/threonine-protein kinase PLK2 (Q9NYY3 whole entry, the tested form may be a part): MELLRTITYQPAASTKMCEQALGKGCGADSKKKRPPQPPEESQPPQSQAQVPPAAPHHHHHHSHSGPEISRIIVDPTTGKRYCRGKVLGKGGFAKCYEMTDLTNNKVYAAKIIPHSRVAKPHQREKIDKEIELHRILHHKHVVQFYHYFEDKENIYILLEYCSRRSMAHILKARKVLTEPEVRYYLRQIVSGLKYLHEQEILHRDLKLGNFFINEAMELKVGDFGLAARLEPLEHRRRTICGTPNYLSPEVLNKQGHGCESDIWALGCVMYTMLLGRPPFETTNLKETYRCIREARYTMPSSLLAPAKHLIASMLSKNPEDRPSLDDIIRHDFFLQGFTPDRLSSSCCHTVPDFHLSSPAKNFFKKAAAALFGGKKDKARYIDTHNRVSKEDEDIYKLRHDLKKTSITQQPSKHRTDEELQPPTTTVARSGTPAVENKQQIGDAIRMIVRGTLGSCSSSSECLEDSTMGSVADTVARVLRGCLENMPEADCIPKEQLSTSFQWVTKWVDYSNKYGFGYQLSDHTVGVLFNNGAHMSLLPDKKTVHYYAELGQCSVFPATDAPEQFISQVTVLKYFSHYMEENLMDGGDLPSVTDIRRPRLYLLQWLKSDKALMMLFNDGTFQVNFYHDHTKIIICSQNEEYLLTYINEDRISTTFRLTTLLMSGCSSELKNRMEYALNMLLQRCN

Take `O=C(Nc1ccc2cc(C(=O)Nc3nccs3)ccc2c1)c1ccc(Cl)c(Cl)c1`: the logD in [1] was found to be 4.8. The Kd in series [2] came to 78 nM; in [3] it was 7110 nM; in series [7], 289 nM; in series [13], 272 nM; in series [16], 55 nM. Besides, the AUC in series [4] was 819.495 µg·h/mL. Besides, the Activity in [5] is 7.51%; in series [11], “Toxic”; in series [15], “Dose-dependent effect”. For the same compound, the half-life in series [6] is 16.2 h. Also, the MSD is 37.5 days in series [8] and above 20 days in series [14]. Further, the concentration for half-maximal inhibition (IC50) in [9] came out at 11600 nM. The outcome in series [10] was Active. The inhibition entry in series [12] is “Active”. In addition, in series [17], the survival at 10 mg/kg was determined as 80%.
